From PMC4201344 (ACS Chemical Biology, 2014)
Positions count from the first letter of the chain named. “Also recorded” adds a separate entry of the source.

Legend:
[1] = test system: GluClβ with α signal peptide, T6′S, F96TAG F2–Phe; experiment: two-electrode voltage clamp, Xenopus laevis oocytes, nonsense suppression; assay type: cell-based, C. elegans; conditions: glutamate
GluClβ T6′S, N202A = GluClβ T6′S, N202A (Caenorhabditis elegans, UniProt Q17328, N228A/T283S); experiment: two-electrode voltage clamp, Xenopus laevis oocytes; assay type: cell-based, C. elegans; conditions: glutamate
Sequence of GluClβ T6′S, N202A (Q17328 23-434 N228A/T283S): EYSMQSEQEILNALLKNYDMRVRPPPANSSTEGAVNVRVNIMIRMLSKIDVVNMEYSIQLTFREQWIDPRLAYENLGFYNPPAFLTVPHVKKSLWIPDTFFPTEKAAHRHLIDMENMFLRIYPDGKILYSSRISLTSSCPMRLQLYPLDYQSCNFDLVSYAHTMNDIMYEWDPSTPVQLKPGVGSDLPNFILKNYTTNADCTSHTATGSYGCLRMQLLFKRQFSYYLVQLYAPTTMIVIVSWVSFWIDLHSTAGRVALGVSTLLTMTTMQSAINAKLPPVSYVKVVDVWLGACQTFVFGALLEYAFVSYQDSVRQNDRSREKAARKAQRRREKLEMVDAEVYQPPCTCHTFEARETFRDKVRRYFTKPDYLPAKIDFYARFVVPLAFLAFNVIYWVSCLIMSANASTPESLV

[2] = test system: GluClβ T6′S, Y206TAG OMe–Phe; experiment: two-electrode voltage clamp, Xenopus laevis oocytes, nonsense suppression; assay type: cell-based, C. elegans; conditions: glutamate
GluClβ T6′S/T10′S = GluClβ T6′S/T10′S (Caenorhabditis elegans, UniProt Q17328, T283S/T287S); experiment: two-electrode voltage clamp, Xenopus laevis oocytes; assay type: cell-based, C. elegans; conditions: glutamate
Sequence of GluClβ T6′S/T10′S (Q17328 23-434 T283S/T287S): as the sequence (Q17328 23-434 N228A/T283S) above, with A206N, T265S counted along it

GluClβ L9′V = GluClβ L9′V (Caenorhabditis elegans, UniProt Q17328, L286V); experiment: two-electrode voltage clamp, Xenopus laevis oocytes; assay type: cell-based, C. elegans; conditions: glutamate
Sequence of GluClβ L9′V (Q17328 23-434 L286V): as the sequence (Q17328 23-434 N228A/T283S) above, with A206N, S261T, L264V counted along it
Method in brief: (§1)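 C. elegans GluClβ (mammalian codon-optimised) in pGEMhe, mutated by QuikChange; T7 mRNA. […] Voltage clamp at −60 mV in Ca-free ND96, pH 7.5. […] Peak currents taken from baseline, normalised, averaged per concentration, and fit to Hill equation (EC50, nH).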

GluClβ T6′S, T203A = GluClβ T6′S, T203A (Caenorhabditis elegans, UniProt Q17328, T229A/T283S); experiment: two-electrode voltage clamp, Xenopus laevis oocytes; assay type: cell-based, C. elegans; conditions: glutamate
Sequence of GluClβ T6′S, T203A (Q17328 23-434 T229A/T283S): as the sequence (Q17328 23-434 N228A/T283S) above, with A206N, T207A counted along it

GluClβ T6′S = GluClβ T6′S (Caenorhabditis elegans, UniProt Q17328, T283S); experiment: as above; assay type: cell-based, C. elegans; conditions: glutamate
Sequence of GluClβ T6′S (Q17328 23-434 T283S): as the sequence (Q17328 23-434 N228A/T283S) above, with A206N counted along it

GluClβ A2′T = GluClβ A2′T (Caenorhabditis elegans, UniProt Q17328, A279T); experiment: two-electrode voltage clamp, Xenopus laevis oocytes; assay type: cell-based, C. elegans; conditions: glutamate
Sequence of GluClβ A2′T (Q17328 23-434 A279T): as the sequence (Q17328 23-434 N228A/T283S) above, with A206N, A257T, S261T counted along it
Method in brief: as §1

GluClα receptor = GluClα receptor (Caenorhabditis elegans, UniProt G5EBR3); conditions: in the absence of ivermectin, Xenopus laevis oocytes; cited from earlier work
Sequence of GluClα receptor (G5EBR3 21-461): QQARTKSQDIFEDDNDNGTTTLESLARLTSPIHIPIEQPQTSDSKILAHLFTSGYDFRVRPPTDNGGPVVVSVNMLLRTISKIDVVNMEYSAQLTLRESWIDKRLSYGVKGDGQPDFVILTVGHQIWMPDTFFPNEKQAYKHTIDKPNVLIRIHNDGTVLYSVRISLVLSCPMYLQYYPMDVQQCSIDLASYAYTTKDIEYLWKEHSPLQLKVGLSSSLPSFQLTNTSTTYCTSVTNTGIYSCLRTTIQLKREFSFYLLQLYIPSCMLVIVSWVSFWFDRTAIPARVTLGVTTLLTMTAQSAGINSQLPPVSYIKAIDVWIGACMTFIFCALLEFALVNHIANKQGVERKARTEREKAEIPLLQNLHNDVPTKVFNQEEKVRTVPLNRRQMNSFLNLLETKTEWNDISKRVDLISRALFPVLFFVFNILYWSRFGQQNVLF

[3] = target: GluClβ with α signal peptide, T6′S (Caenorhabditis elegans, UniProt Q17328, T283S); experiment: two-electrode voltage clamp, Xenopus laevis oocytes; assay type: cell-based, C. elegans; conditions: glutamate
Sequence of GluClβ with α signal peptide, T6′S (Q17328 23-434 T283S): as the sequence (Q17328 23-434 N228A/T283S) above, with A206N counted along it
Method in brief: as §1

GluClβ A17′T = target: T1, GluClβ A17′T (Caenorhabditis elegans, UniProt Q17328, A294T); experiment: two-electrode voltage clamp, Xenopus laevis oocytes; assay type: cell-based, C. elegans; conditions: glutamate
T1 sequence (Q17328 23-434 A294T): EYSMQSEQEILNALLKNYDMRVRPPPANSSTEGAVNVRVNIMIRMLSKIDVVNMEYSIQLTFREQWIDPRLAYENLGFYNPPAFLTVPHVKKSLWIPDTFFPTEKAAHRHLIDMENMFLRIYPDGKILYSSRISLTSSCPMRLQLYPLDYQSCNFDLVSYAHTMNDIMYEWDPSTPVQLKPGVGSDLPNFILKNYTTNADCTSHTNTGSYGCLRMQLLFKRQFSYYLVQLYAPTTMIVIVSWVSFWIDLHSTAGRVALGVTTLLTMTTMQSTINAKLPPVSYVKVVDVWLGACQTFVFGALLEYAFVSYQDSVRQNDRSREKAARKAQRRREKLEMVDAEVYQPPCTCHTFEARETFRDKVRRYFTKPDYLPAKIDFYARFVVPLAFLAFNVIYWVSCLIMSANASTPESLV

[4] = test system: GluClβ with α signal peptide, T6′S, Y156TAG F1–Phe; experiment: two-electrode voltage clamp, Xenopus laevis oocytes, nonsense suppression; assay type: cell-based, C. elegans; conditions: glutamate
GluClβ A17′S = target: T2, GluClβ A17′S (Caenorhabditis elegans, UniProt Q17328, A294S); experiment: two-electrode voltage clamp, Xenopus laevis oocytes; assay type: cell-based, C. elegans; conditions: glutamate
T2 sequence (Q17328 23-434 A294S): T1 sequence (Q17328 23-434 A294T) with T272S

GluClβ T10′A = target: T3, GluClβ T10′A (Caenorhabditis elegans, UniProt Q17328, T287A); experiment: as above; assay type: cell-based, C. elegans
T3 sequence (Q17328 23-434 T287A): T1 sequence (Q17328 23-434 A294T) with T265A, T272A

[5] = test system: GluClβ T6′S, Y206TAG Br–Phe; experiment: two-electrode voltage clamp, Xenopus laevis oocytes, nonsense suppression; assay type: cell-based, C. elegans; conditions: glutamate
GluClβ L9′F = GluClβ L9′F (Caenorhabditis elegans, UniProt Q17328, L286F); experiment: two-electrode voltage clamp, Xenopus laevis oocytes; assay type: cell-based, C. elegans; conditions: glutamate
Sequence of GluClβ L9′F (Q17328 23-434 L286F): as the sequence (Q17328 23-434 N228A/T283S) above, with A206N, S261T, L264F counted along it
Method in brief: as §1

[6] = target: GluClβ with α signal peptide (no T6′S) (Caenorhabditis elegans, UniProt Q17328); experiment: two-electrode voltage clamp, Xenopus laevis oocytes; assay type: cell-based, C. elegans; conditions: α signal peptide chimera vs wild type
Sequence of GluClβ with α signal peptide (no T6′S) (Q17328 23-434): as the sequence (Q17328 23-434 N228A/T283S) above, with A206N, S261T counted along it

EC50 [1]: 4.7 ± 0.1 µM
Hill (GluClβ T6′S, N202A): 3.3 ± 0.2
EC50 [2]: 560 ± 10 µM
EC50 (GluClβ L9′V): no response
EC50 (GluClβ T6′S, T203A): 640 ± 10 µM
Hill (GluClβ T6′S, T203A): 2.3 ± 0.1
Hill (GluClβ T6′S): 2.4 ± 0.3
Hill [3]: 2.7 ± 0.2
EC50 (GluClβ A17′T): 58 ± 1 µM
Hill (GluClβ A17′T): 2.8 ± 0.1
Imax (GluClβ A17′T): 0.3–13 μA
EC50 [4]: 14000 ± 1000 µM
EC50 (GluClβ A17′S): 230 ± 10 µM
Hill (GluClβ A17′S): 2.5 ± 0.1
Imax (GluClβ A17′S): 0.6–12 μA
EC50 (GluClβ T10′A; glutamate): 13 ± 1 µM
Hill (GluClβ T10′A; glutamate): 2.8 ± 0.1
Imax (GluClβ T10′A; glutamate): 2–28 μA
increase in receptor sensitivity (GluClβ T10′A; vs WT): 27 fold
EC50 [5]: 980 ± 30 µM
EC50 (GluClβ L9′F): constitutively active
increase in EC50 [6]: < 3 fold
SMILES: N[C@@H](CCC(=O)O)C(=O)O [glutamate]
Hill [1]: 4.1 ± 0.5
Imax [1]: 0.04–1 μA
Hill [2]: 1.8 ± 0.1
Imax [2]: 0.1–1.4 μA
EC50 (GluClβ T6′S/T10′S): constitutive activity, some glutamate response
EC50 (GluClβ A2′T): abolished glutamate-induced currents; also recorded: no response
activation by glutamate (GluClα receptor): not activated
Hill [4]: 2.0 ± 0.1
Imax [4]: 0.1–5 μA
Hill [5]: 2.5 ± 0.1
Imax [5]: 0.08–6 μA
